Inconclusive results are not listed.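 The calls were made as follows, unless noted: active = RAM network inhibition above 8.4% in each of two replicates, 3 SD over the compound average; inconclusive = above 8.4% inhibition in only one replicate; inactive = 8.4% inhibition or less in each replicate.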
How the values were obtained:
[1] = OD615 S. cerevisiae growth inhibition, permissive medium, pilot counter-assay, permissive growth control for S. cerevisiae lifespan shortening project (AID 705;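 active = growth inhibition above 25% in both replicates, a cutoff set 3 SD above the mean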); conditions: OD615, 24 h, at 10 µM, active compounds read high
Procedure, shortened: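 System: Engineered DeaD yeast | Buffer or medium: SC raffinose/galactose permissive medium | Incubation: Cells pre-grown 4 h, then 24 h compound exposure, 30 °C humidified | Measured by: Absorbance (optical density) at 615 nm | Read-out: Reduction in yeast growth (OD615)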

[2] = Restrictive medium S. cerevisiae growth inhibition, OD615, pilot screen of yeast lifespan reduction project, restrictive growth control (AID 706;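 active = growth inhibition above a set limit, 3 SD over mean compound inhibition, in both replicates, cut at about 43% in these data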;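 also: modified DeaD lifespan yeast strain shifted to restrictive glucose medium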); conditions: OD615, 48 h, at 10 µM, active compounds read high
Procedure, shortened: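 Material: modified S. cerevisiae; Medium: glucose-based CSMM-D restrictive medium; Compound dosing: one concentration, 10 µM final, 0.25% DMSO; Incubation: 48 h compound exposure at 30 °C; Measured by: OD615.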

[3] = viability gain of MRP-1-high H69AR cells under doxorubicin, pilot screen, MRP-1 activator project, CellTiter-Glo, duplicate (AID 807;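 active = viability increase at or above a cutoff of the median across tested compounds plus 3 SD, cut at about 8.5% in these data, passing the limit was not always enough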;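 also: compound pretreatment 18-22 h then 72 h combined with doxorubicin; 0% = doxorubicin alone and 100% = vehicle without doxorubicin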); conditions: H69AR viability with doxorubicin, CellTiter-Glo luminescence; at 10 µM; active compounds read high
[4] = growth suppression of beta-catenin knockout HCT116, pilot screen, human colon tumor cells (AID 823;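 active = cell viability at or below a set limit in both duplicate runs, the limit being the all-compound median minus 4 SD, cut at about 23% in these data, passing the limit was not always enough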;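 also: 0% = wells killed by 20 µM Hyamine and 100% = untreated DMSO cell wells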); conditions: CellTiter-Glo, 60 h, at 10 µM, active compounds read low
[5] = growth suppression of PTEN-deleted HCT116, pilot screen, cell-based, HCT116 clonal line, CellTiter-Glo (AID 824;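 active = viability at or below 27.92% in each of two runs, the all-compound median minus 4 SD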;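 also: 0% = 20 µM Hyamine control and 100% = vehicle cell control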); conditions: 60 h, at 10 µM, active compounds read low
[6] = inhibitors of the yeast RAM network, pilot screen, dse1pr::URA3 reporter, 5-FOA selection (AID 869;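 active = inhibition over a set limit, the all-compound mean plus 3 SD, in both replicate runs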;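 also: 0% = DMSO wells with no growth and 100% = 10 µM 1-NA-PP1 with full growth; RAM network block rescues cells from 5-FOA so hits raise OD615 growth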); conditions: S. cerevisiae dse1pr::URA3 5-FOA growth, OD615, 2 d; at 10 µM; active compounds read high; strain carries analog-sensitive mutant Cbk1 kinase
[7] = RAM signaling pathway blockade in yeast – S. cerevisiae, Pdr1DBD-CYC8 efflux-inhibited sensitized strain, primary screen (AID 1298);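 also: 0% = DMSO untreated cells without growth and 100% = 10 µM 1-NA-PP1 full growth; higher means more yeast growth rescued from 5-FOA killing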; conditions: S. cerevisiae cbk1-as DSE1-URA3 strain, 5-FOA growth OD615, 2 d; at 50 µM; active compounds read high

O=C1CC(N2CCN(C(c3ccccc3)c3ccccc3)CC2)C(=O)N1 (stereo not drawn)
inactive: growth inhibition [1] -8.31% | growth inhibition [2] -9.7% | viability increase [3] -1.16% | viability [4] 102% | viability [5] 102% | inhibition [6] 1.03% | RAM network inhibition [7] 5.3%

Cc1ccc(N(C(=O)c2cccs2)C2C=CS(=O)(=O)C2)cc1 (stereo not drawn)
inactive: growth inhibition [1] -11.1% | growth inhibition [2] -10.6% | viability increase [3] -2.23% | viability [4] 98.3% | viability [5] 94% | inhibition [6] 1.96% | RAM network inhibition [7] 1.19%

CC(=O)Nc1sc(C)c(C)c1CN1CCN(S(=O)(=O)c2ccccc2)CC1
inactive: growth inhibition [1] -1.31% | growth inhibition [2] -23.5% | viability increase [3] -2.28% | viability [4] 88.5% | viability [5] 85% | inhibition [6] -0.365% | RAM network inhibition [7] 1.74%

COc1ccc(C2(O)CCN(C(=O)c3ccc4c(c3)OCO4)CC2)cc1
inactive: growth inhibition [1] -12.1% | growth inhibition [2] -15.2% | viability increase [3] -0.75% | viability [4] 106% | viability [5] 101% | inhibition [6] 0.965% | RAM network inhibition [7] 0.72%

C=CCn1c(SCCCc2ccccc2)nc2c1c(=O)[nH]c(=O)n2C
inactive: growth inhibition [1] 5.96% | growth inhibition [2] 6.29% | viability increase [3] -5.7% | viability [4] 67.8% | viability [5] 65.2% | inhibition [6] 0.525% | RAM network inhibition [7] 4.94%

CCCCn1c(C(C)NC(=O)CCC)nc2ccccc21 (stereo not drawn)
inactive: growth inhibition [1] -1.25% | growth inhibition [2] -0.375% | viability increase [3] 1.35% | viability [4] 86.2% | viability [5] 91% | inhibition [6] 0.88% | RAM network inhibition [7] 7.23%

CN1CCCN(Cc2ccccc2C(F)(F)F)CC1
inactive: growth inhibition [1] 1.78% | growth inhibition [2] 1.52% | viability increase [3] -1.78% | viability [4] 97.6% | viability [5] 98.1% | inhibition [6] 1.25% | RAM network inhibition [7] 1.53%

COc1ccc(OC)c(NC(=O)Nc2nnc(N3CCC(C)CC3)s2)c1
inactive: growth inhibition [1] -10.7% | growth inhibition [2] -9.16% | viability increase [3] 0.87% | viability [4] 93.1% | viability [5] 92.7% | inhibition [6] 1.01% | RAM network inhibition [7] 2.27%

Oc1c(C(c2ccccc2)N2CCCCC2)sc2ncnn12 (stereo not drawn)
inactive: growth inhibition [1] -0.17% | growth inhibition [2] -3.96% | viability increase [3] -0.8% | viability [4] 95.7% | viability [5] 91.8% | inhibition [6] 1.76% | RAM network inhibition [7] 0.66%

CC1CCC(NC(=O)c2cc3c(=O)n(C)c4ccccc4c3n2C)CC1 (stereo not drawn)
inactive: growth inhibition [1] -12.8% | growth inhibition [2] -9.28% | viability increase [3] -4.41% | viability [4] 76.8% | viability [5] 66% | inhibition [6] 2.25% | RAM network inhibition [7] 4.58%

CC(C)CC(=O)Nc1ccc(C(=O)COc2ccc(-c3nnco3)cc2)cc1
inactive: growth inhibition [1] -0.165% | growth inhibition [2] -0.795% | viability increase [3] 0.84% | viability [4] 88% | viability [5] 87% | inhibition [6] 0.965% | RAM network inhibition [7] 2.46%

COc1cccc(NC(=O)c2ccncc2)c1
inactive: growth inhibition [1] -9.44% | growth inhibition [2] -11% | viability increase [3] -3.81% | viability [4] 94.3% | viability [5] 100% | inhibition [6] 1.18% | RAM network inhibition [7] 4.2%

Cc1nc(N2CCN(c3ccccc3)CC2)c2c3c(sc2n1)CCC3
inactive: growth inhibition [1] -0.345% | growth inhibition [2] 29.8% | viability increase [3] 3% | viability [4] 73.8% | viability [5] 81.5% | inhibition [6] 1.38% | RAM network inhibition [7] 1.62%

CCOC(=O)N1CCC(NC(=O)c2cc3c(C)nc4ccccc4c3o2)CC1
inactive: growth inhibition [1] -14.7% | growth inhibition [2] -11.2% | viability increase [3] -3.16% | viability [4] 92.6% | viability [5] 91.5% | inhibition [6] 0.54% | RAM network inhibition [7] 3.54%

c1ccc(-c2nnc(SCc3nc4ccccc4[nH]3)n2Cc2ccco2)nc1
inactive: growth inhibition [1] -0.44% | growth inhibition [2] 10.8% | viability increase [3] -1.33% | viability [4] 90.3% | viability [5] 91% | inhibition [6] 0.04% | RAM network inhibition [7] -0.6%

C=CCn1c(C(C)NC(=O)C(C)(C)C)nc2ccccc21 (stereo not drawn)
inactive: growth inhibition [1] -9.47% | growth inhibition [2] -11.3% | viability increase [3] 1.33% | viability [4] 94.8% | viability [5] 95.5% | inhibition [6] 1.41% | RAM network inhibition [7] 0.71%

c1cc2c3c(cccc3c1)C(N1CCCCC1)=N2
inactive: growth inhibition [1] 1.8% | growth inhibition [2] -3.38% | viability increase [3] -4.54% | viability [4] 72.1% | viability [5] 74.4% | inhibition [6] 0.665% | RAM network inhibition [7] 1.88%

CC1CCN(C(=O)CNC(=O)Cn2ccc3ccccc3c2=O)CC1
inactive: growth inhibition [1] -9.29% | growth inhibition [2] -0.685% | viability increase [3] -1.73% | viability [4] 98.2% | viability [5] 94.1% | inhibition [6] 0.755% | RAM network inhibition [7] 1.67%

CCOC(=O)N1CCN(Cc2nc3c(c(=O)n(C)c(=O)n3C)n2CCC(C)C)CC1
inactive: growth inhibition [1] -5% | growth inhibition [2] -10.9% | viability increase [3] -4.73% | viability [4] 97.3% | viability [5] 99.9% | inhibition [6] 0.37% | RAM network inhibition [7] 8.2%

COc1ccc(CN2CCN(C(=O)c3cccs3)CC2)cc1Br
inactive: growth inhibition [1] -11.5% | growth inhibition [2] -13.4% | viability increase [3] -1.27% | viability [4] 85.4% | viability [5] 87.9% | inhibition [6] 0.72% | RAM network inhibition [7] 2.53%

CC(C)C(NS(=O)(=O)c1ccc2c3c(cccc13)C(=O)N2)C(=O)O (stereo not drawn)
inactive: growth inhibition [1] -4.62% | growth inhibition [2] -4.4% | viability increase [3] -0.28% | viability [4] 97% | viability [5] 93.6% | inhibition [6] 1.71% | RAM network inhibition [7] 3.8%

O=C1c2ccccc2C(=O)N1CSc1ncccn1
inactive: growth inhibition [1] 0.27% | growth inhibition [2] -7.91% | viability increase [3] -3.86% | viability [4] 87.4% | viability [5] 89.7% | inhibition [6] 1.09% | RAM network inhibition [7] 2.25%

O=C1CC(c2ccccc2)C(C(=O)O)N1 (stereo not drawn)
inactive: growth inhibition [1] -0.84% | growth inhibition [2] -18.1% | viability increase [3] 1.77% | viability [4] 99.2% | viability [5] 102% | inhibition [6] 2.74% | RAM network inhibition [7] 0.37%

O=C(c1cc(C2CC2)on1)N1CCOCC1
inactive: growth inhibition [1] -4.11% | growth inhibition [2] -0.575% | viability increase [3] 0.15% | viability [4] 96% | viability [5] 98.7% | inhibition [6] 1.57% | RAM network inhibition [7] 2.93%
